Laboratory results reported in ChEMBL document CHEMBL1121898, “Potential antiestrogens. Synthesis and evaluation of mammary tumor inhibiting activity of 1,2-dialkyl-1,2-bis(3'-hydroxyphenyl)ethanes” (1981).
Where “and” joins values, the source holds several entries; their conditions need not be identical. Equal values may be shown once. Calls of active or inactive are those of the source.

How the values were obtained:
[1] = organism: Rattus norvegicus; assay: Complete remission of DMBA-induced hormone-dependent mammary carcinoma tumors in rats at 36 mg; format: functional
How it was run: (§1)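 Female SD rats bearing DMBA-induced, hormone-dependent mammary adenocarcinoma, with at least one tumor >140 mm², were grouped in tens. Dosing was sc per kg body weight: a single dose daily Monday–Thursday and a double dose Friday. Ovariectomy served as the comparison arm. Complete remission was defined as a tumor no longer palpable. Body weight and tumor area changes were also recorded.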

[2] = organism: Rattus norvegicus; assay: Complete remission of DMBA-induced hormone-dependent mammary carcinoma tumors in rats at 72 mg; format: functional; how it was run: as §1
[3] = organism: Rattus norvegicus; assay: Final number of DMBA-induced hormone-dependent mammary carcinoma tumors in rats at 36 mg; format: functional
How it was run: (§2)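 Sprague-Dawley rats carrying DMBA-induced, hormone-dependent mammary adenocarcinoma, at least one tumor >140 mm², were placed in groups of ten. Compounds were given sc, with doses in mg/kg: a single daily dose Monday to Thursday and a double dose on Friday. Ovariectomy served as a comparator group. New tumors arising during the test were counted.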

[4] = organism: Rattus norvegicus; assay: Partial remission of DMBA-induced hormone-dependent mammary carcinoma tumors in rats at 18 mg; format: functional
How it was run: (§3)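 DMBA-induced, hormone-dependent mammary adenocarcinoma in SD rats. Rats bearing at least one tumor >140 mm² were placed in groups of ten. Compound was given sc as a single dose (mg/kg) daily Monday–Thursday and a double dose on Friday. Tumors were counted at the start and as new tumors; responses were scored as complete remission (not palpable), partial remission (≥50% reduction), no change or progression. Tumor area and body weight were recorded as % change.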

[5] = organism: Rattus norvegicus; assay: Partial remission of DMBA-induced hormone-dependent mammary carcinoma tumors in rats at 72 mg; format: functional; how it was run: as §3
[6] = organism: Rattus norvegicus; assay: Percent change in body weight DMBA-induced hormone-dependent mammary carcinoma tumors in rats at 18 mg for 7 days; format: functional; how it was run: as §3
[7] = organism: Rattus norvegicus; assay: Percent change in body weight DMBA-induced hormone-dependent mammary carcinoma tumors in rats at 72 mg for 7 days; format: functional
[8] = organism: Rattus norvegicus; assay: Percent change in DMBA-induced hormone-dependent mammary carcinoma tumor area at 36 mg after 28 days; format: functional; how it was run: as §3
[9] = organism: Rattus norvegicus; assay: Percent change in DMBA-induced hormone-dependent mammary carcinoma tumor area at 18 mg after 28 days; format: functional; how it was run: as §3
[10] = organism: Rattus norvegicus; assay: Partial remission of DMBA-induced hormone-dependent mammary carcinoma tumors in rats at 36 mg; format: functional; how it was run: as §3
[11] = organism: Rattus norvegicus; assay: Percent unchanged tumor size of DMBA-induced hormone-dependent mammary carcinoma tumors in rats at 36 mg; format: functional
[12] = organism: Rattus norvegicus; assay: Percent unchanged tumor size of DMBA-induced hormone-dependent mammary carcinoma tumors in rats at 72 mg; format: functional
[13] = organism: Rattus norvegicus; assay: Percent unchanged tumor size of DMBA-induced hormone-dependent mammary carcinoma tumors in rats at 18 mg; format: functional
[14] = organism: Rattus norvegicus; assay: Progression of DMBA-induced hormone-dependent mammary carcinoma tumors in rats at 72 mg; format: functional; how it was run: as §3
[15] = organism: Rattus norvegicus; assay: Progression of DMBA-induced hormone-dependent mammary carcinoma tumors in rats at 18 mg; format: functional
[16] = organism: Rattus norvegicus; assay: Complete remission of DMBA-induced hormone-dependent mammary carcinoma tumors in rats at 18 mg; format: functional; how it was run: as §1
[17] = organism: Rattus norvegicus; assay: Initial tumor number of DMBA-induced hormone-dependent mammary carcinoma in rats at 36 mg; format: functional; how it was run: as §3
[18] = organism: Rattus norvegicus; assay: Initial tumor number of DMBA-induced hormone-dependent mammary carcinoma in rats at 72 mg; format: functional; how it was run: as §3
[19] = test system: MCF7; assay: Inhibition of estrogen receptor positive MCF-7 cell proliferation as percent treated/control cell number after 10 days at 10e-6 M; format: functional, Homo sapiens
How it was run: (§4)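 MCF-7 cells were grown in McCoy's 5a medium with fetal bovine serum stripped by DCC (0.5 h, 45 °C). Compounds were dissolved in ethanol (final ≤0.5%) and diluted in complete medium. Cells were seeded at 5×10^4 cells/plate. On day 10, three replicate plates per group were counted by Coulter counter, three counts per plate. Percent T/C = test/control. In a retest, compounds were given at 10^-7 M with 17β-estradiol at 10^-7 or 10^-8 M.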

[20] = test system: MCF7; assay: Inhibition of estrogen receptor positive MCF-7 cell proliferation as percent treated/control cell number after 10 days at 10e-7 M; format: functional, Homo sapiens; how it was run: as §4
[21] = test system: MCF7; assay: Inhibition of estrogen receptor positive MCF-7 cell proliferation as percent treated/control cell number after 10 days at 10e-7 M with 10e-7 M 17-beta-estradiol; format: functional, Homo sapiens; how it was run: as §4
[22] = test system: MCF7; assay: Inhibition of estrogen receptor positive MCF-7 cell proliferation as percent treated/control cell number after 10 days at 10e-8 M; format: functional, Homo sapiens; how it was run: as §4
[23] = test system: MCF7; assay: Inhibition of estrogen receptor positive MCF-7 cell proliferation as cell number after 10 days at 10e-8 M; format: functional, Homo sapiens; how it was run: as §4
[24] = test system: MCF7; assay: Inhibition of estrogen receptor positive MCF-7 cell proliferation as cell number after 10 days at 10e-9 M; format: functional, Homo sapiens; how it was run: as §4
[25] = test system: MCF7; assay: Inhibition of estrogen receptor positive MCF-7 cell proliferation as percent treated/control cell number after 10 days at 10e-9 M; format: functional, Homo sapiens; how it was run: as §4
[26] = test system: MCF7; assay: Inhibition of estrogen receptor positive MCF-7 cell proliferation as cell number after 10 days at 10e-6 M; format: functional, Homo sapiens; how it was run: as §4
[27] = test system: MCF7; assay: Inhibition of estrogen receptor positive MCF-7 cell proliferation as cell number after 10 days at 10e-7 M and 10e-8 M 17-beta-estradiol; format: functional, Homo sapiens; how it was run: as §4
[28] = test system: MCF7; assay: Inhibition of estrogen receptor positive MCF-7 cell proliferation as cell number after 10 days at 10e-7 M and 10e-7 M 17-beta-estradiol; format: functional, Homo sapiens; how it was run: as §4
[29] = test system: MCF7; assay: (§5) Inhibition of estrogen receptor positive MCF-7 cell proliferation as cell number after 10 days at 10e-7 M; format: functional, Homo sapiens; how it was run: as §4
[30] = test system: MCF7; assay: as §5; format: functional, Homo sapiens; how it was run: as §4; remark: listed apart in the source
[31] = organism: Rattus norvegicus; assay: Initial tumor number of DMBA-induced hormone-dependent mammary carcinoma in rats at 18 mg; format: functional; how it was run: as §3
[32] = organism: Rattus norvegicus; assay: Percent change in DMBA-induced hormone-dependent mammary carcinoma tumor area at 72 mg after 28 days; format: functional; how it was run: as §3
[33] = molecular target: T1, Estrogen receptor (Mus musculus) (UniProt O08537+P19785); assay: Antiestrogenic activity in uterotrophic test in mice at 0.1 ug (experiment 1); format: functional
How it was run: (§6)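 Immature female NMRI mice, 20 days old (14.5 ± 1.2 g), randomly grouped 10 per group. Each received a daily sc injection for 3 days of 0.1 mL olive oil solution containing test compound, together with estrone to stimulate uterine growth. Uteri were removed 24 h after the last injection and weighed. Results are reported as % inhibition of the estrone-stimulated uterine weight gain, mean ± SD.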

[34] = molecular target: T1, Estrogen receptor (Mus musculus); assay: Antiestrogenic activity in uterotrophic test in mice at 5 ug (experiment 2); format: functional; how it was run: as §6
[35] = molecular target: T1, Estrogen receptor (Mus musculus); assay: Antiestrogenic activity in uterotrophic test in mice at 500 ug (experiment 3); format: functional; how it was run: as §6
[36] = molecular target: T1, Estrogen receptor (Mus musculus); assay: Antiestrogenic activity in uterotrophic test in mice at 0 ug (experiment 2); format: functional; how it was run: as §6
[37] = molecular target: T1, Estrogen receptor (Mus musculus); assay: Antiestrogenic activity in uterotrophic test in mice at 0 ug (experiment 3); format: functional; how it was run: as §6
[38] = molecular target: T1, Estrogen receptor (Mus musculus); assay: Antiestrogenic activity in uterotrophic test in mice at 50 ug (experiment 3); format: functional; how it was run: as §6
[39] = test system: MCF7; assay: Inhibition of estrogen receptor positive MCF-7 cell proliferation as percent treated/control cell number after 10 days at 10e-7 M with 10e-8 M 17-beta-estradiol; format: functional, Homo sapiens; how it was run: as §4
[40] = molecular target: T1, Estrogen receptor (Mus musculus); assay: Estrogenic activity in uterotrophic test in mice; No effect; format: functional
How it was run: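 Immature (20-day-old) female NMRI mice, 14.5 ± 1.2 g, randomized into groups of 10. Given the test compound sc daily for 3 days in 0.1 mL olive oil. Uteri removed 24 h after the last injection; uterine weight taken as the read-out, means ± SD. Dose in μg.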

[41] = molecular target: T1, Estrogen receptor (Mus musculus); assay: Inhibitory activity in mouse uterine weight test at 5 ug (experiment 2); format: functional
How it was run: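 Antiuterotrophic (Dorfman) assay in immature 20-day-old female NMRI mice, groups of 10. Uterine growth was stimulated with estrone (0.1 μg) and the test compound was given alongside it, sc daily for 3 days in 0.1 mL olive oil. Uteri were taken 24 h after the last dose. Uterine weight is reported as means ± SD and inhibition as % of the estrone-stimulated response.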

[42] = molecular target: T1, Estrogen receptor (Mus musculus); assay: Inhibitory activity in mouse uterine weight test at 50 ug (experiment 3); format: functional
How it was run: (§7)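 Immature female NMRI mice, 20 days old (14.5 ± 1.2 g), in random groups of 10. They received sc injections daily for 3 days of 0.1 mL olive oil containing test compound, with estrone 0.1 μg given to stimulate uterine growth. Uteri were removed 24 h after the last injection and weighed (mean ± SD). Result is percent inhibition of the estrone-stimulated uterine weight gain.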

[43] = molecular target: T1, Estrogen receptor (Mus musculus); assay: Inhibitory activity in mouse uterine weight test at 500 ug (experiment 3); format: functional; how it was run: as §7
[44] = organism: Rattus norvegicus; assay: Final number of DMBA-induced hormone-dependent mammary carcinoma tumors in rats at 18 mg; format: functional; how it was run: as §2
[45] = organism: Rattus norvegicus; assay: Final number of DMBA-induced hormone-dependent mammary carcinoma tumors in rats at 72 mg; format: functional; how it was run: as §2
[46] = organism: Rattus norvegicus; assay: Percent change in body weight DMBA-induced hormone-dependent mammary carcinoma tumors in rats at 36 mg for 7 days; format: functional
[47] = test system: Estrogen receptor (Bos taurus); assay: Displacement of [3H]estradiol from calf estrogen receptor

T1 sequence (O08537 whole entry, looked up): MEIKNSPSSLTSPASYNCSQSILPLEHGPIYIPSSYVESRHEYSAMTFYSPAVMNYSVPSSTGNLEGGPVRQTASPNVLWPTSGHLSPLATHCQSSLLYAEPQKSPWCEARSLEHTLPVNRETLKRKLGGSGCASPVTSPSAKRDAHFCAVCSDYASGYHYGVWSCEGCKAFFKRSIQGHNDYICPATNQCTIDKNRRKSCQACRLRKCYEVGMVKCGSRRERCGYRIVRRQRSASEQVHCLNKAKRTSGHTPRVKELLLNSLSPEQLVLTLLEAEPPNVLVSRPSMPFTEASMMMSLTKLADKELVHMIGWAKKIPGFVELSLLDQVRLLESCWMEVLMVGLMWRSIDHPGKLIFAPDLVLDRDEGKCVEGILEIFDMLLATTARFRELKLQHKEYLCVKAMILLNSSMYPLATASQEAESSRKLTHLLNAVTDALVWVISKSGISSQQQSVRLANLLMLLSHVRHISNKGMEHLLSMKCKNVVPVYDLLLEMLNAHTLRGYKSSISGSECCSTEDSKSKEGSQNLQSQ
T1 sequence (P19785 whole entry, looked up): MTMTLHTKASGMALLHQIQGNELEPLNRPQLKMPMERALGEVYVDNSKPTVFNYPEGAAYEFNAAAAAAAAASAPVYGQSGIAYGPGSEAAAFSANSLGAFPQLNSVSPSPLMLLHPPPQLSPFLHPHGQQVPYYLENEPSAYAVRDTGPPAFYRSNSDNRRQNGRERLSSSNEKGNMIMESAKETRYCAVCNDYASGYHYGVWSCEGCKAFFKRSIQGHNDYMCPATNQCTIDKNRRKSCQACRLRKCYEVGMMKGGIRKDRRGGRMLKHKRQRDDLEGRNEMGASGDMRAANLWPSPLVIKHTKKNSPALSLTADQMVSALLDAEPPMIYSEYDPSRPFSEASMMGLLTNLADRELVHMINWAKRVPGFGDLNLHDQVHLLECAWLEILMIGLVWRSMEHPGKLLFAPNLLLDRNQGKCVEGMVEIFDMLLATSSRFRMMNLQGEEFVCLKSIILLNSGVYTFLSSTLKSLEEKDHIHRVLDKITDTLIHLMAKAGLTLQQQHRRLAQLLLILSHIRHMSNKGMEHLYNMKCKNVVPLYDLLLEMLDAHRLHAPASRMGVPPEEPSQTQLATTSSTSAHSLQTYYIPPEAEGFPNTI

CC(c1cccc(O)c1)C(C)c1cccc(O)c1 (configuration not stated)
Tumors [1]: 29% | Tumors [2]: 34% | No. of tumors [3]: 12 | Tumors [4]: 11% | Tumors [5]: 25% | Change [6]: 2.4% | Change [7]: 0.9% | Change [8]: 105% | Change [9]: 188% | Tumors [10]: 9% | Tumors [11]: 38% | Tumors [12]: 16% | Tumors [13]: 24% | Tumors [14]: 25% | Tumors [15]: 51% | Tumors [16]: 14% | No. of tumors [17]: 22 | No. of tumors [18]: 26 | T/C [19]: 71% | T/C [20]: 92% and 77% | T/C [21]: 107% | T/C [22]: 82% | Cell number [23]: 35900 | Cell number [24]: 39800 | T/C [25]: 91% | Cell number [26]: 32200 | Cell number [27]: 8000 | Cell number [28]: 7100 | Cell number [29]: 6100 | Cell number [30]: 33600 | No. of tumors [31]: 21 | Change [32]: 6% | Effect [33]: 38.5 | Effect [34]: 36.5 | Effect [35]: 29 | Effect [36]: 10.5 | Effect [37]: 9.9 | Effect [38]: 34.3 | T/C [39]: 121% | Effect [40]: inactive | inhibition [41]: 7% | inhibition [42]: 12% | inhibition [43]: 31% | No. of tumors [44]: 16 | No. of tumors [45]: 22 | Change [46]: 1.6% | Ka [47]: 1.1e+07 M⁻¹
